Results pooled from the literature.
Each line is one published result; the experiments were not run side by side.
Target: MAP kinase-activated protein kinase 2 (MAPKAPK2, Homo sapiens, UniProt P49137)

Structure (SMILES) | assay | conditions | measurement | result
COc1cc(Nc2cnc(C#N)c(O[C@H](C)CN(C)C)n2)ncc1-c1cnn(C)c1 | enzyme activity, inhibitor, radiometric | 1 µM | remaining activity | 112%
COc1cc(Nc2c(C#N)cnc3cc(OCCCN4CCN(C)CC4)c(OC)cc23)c(Cl)cc1Cl | cell-free assay | 0.5 µM | remaining signal | 94.7%
COc1cc(/C=C/C(=O)CC(=O)/C=C/c2ccc(O)c(OC)c2)ccc1O | enzyme activity, inhibitor | 1 µM | activity vs control | 90%
CN(C)C1CCN(CC#Cc2nn(C3CCCC3)c3nc(NCc4ccccc4)ncc23)C1 (stereo not shown) | enzyme activity, inhibitor, FRET | 1 µM | inhibition | -2%
Cc1c(NC(=O)c2cc(C(N)=O)nc3cc(F)ccc23)c(C(F)(F)F)nn1Cc1ccc(C#N)cc1 | cell-free assay, competition with immobilised ligand | 1 µM | remaining binding | 97%
CCCS(=O)(=O)Nc1ccc(F)c(C(=O)c2c[nH]c3ncc(-c4ccc(Cl)cc4)cc23)c1F | enzyme activity, inhibitor | 1 µM | inhibition | < 10%
COc1cc2ncnc(Nc3ccc(Oc4ccccc4)c(C)c3C)c2cc1OC | enzyme activity, inhibitor | 1 µM | inhibition | -17%
Cc1ccc(NC(=O)c2ccc(CN3CCN(C)CC3)cc2)cc1Nc1nc(-c2cccnc2)cs1 | cell-free assay | 0.5 µM | remaining signal | 102%
CC(C)(C)c1nc(-c2cccc(NS(=O)(=O)c3c(F)cccc3F)c2F)c(-c2ccnc(N)n2)s1 | enzyme activity, inhibitor, radiometric | 1 µM | remaining activity | 69%
FC(F)(F)Oc1cccc(-c2cnc3ccc(-c4ccncc4)nn23)c1 | enzyme activity, inhibitor, radiometric | 5 µM | activity vs control | 96%
Cc1ncc([N+](=O)[O-])n1C(=NO)c1ccccc1C(F)(F)F | enzyme activity, inhibitor | 10 µM | inhibition | 21.4%
Cc1ccc(C(=O)Nc2ccc(CN3CCN(C)CC3)c(C(F)(F)F)c2)cc1C#Cc1cnc2cccnn12 | enzyme activity, inhibitor | 23.5 nM | remaining activity | 100%
CS(=O)(=O)N1CCCC(NC(=O)[C@H](CCC2CCCCC2)NC(=O)c2ccc(CNc3ncnc4c3nnn4-c3ccccc3)cc2)C1 (stereo partly shown) | cell-free assay, competition with immobilised ligand | 0.1 µM | remaining binding | 100%
CSc1nc(C)c(-c2ccnc(Nc3ccc(N4CCOCC4)cc3)c2)[nH]1 | enzyme activity, inhibitor | 10 µM | inhibition | -1.9%
Nc1cnc(N2CCc3cc(S(=O)(=O)Nc4c(F)cc(Cl)cc4F)cc(N4CCCC4=O)c32)nc1 | cell-free assay, competition with immobilised ligand | 1 µM | remaining binding | 100%
Nc1nc(Nc2ccccc2)sc1C(=O)c1c(F)cccc1F | enzyme activity, inhibitor | 10 µM | remaining activity | 99%
O=C1Nc2ccc(Cl)cc2C1=Cc1cc(Cl)c(O)c(Cl)c1 | cell-free assay | 0.5 µM | remaining signal | 100%

Structure (SMILES) | assay | conditions | measurement | result
CCS(=O)(=O)c1cc2cc(C[C@](O)(CC(C)(C)c3ccc(F)cc3C(N)=O)C(F)(F)F)[nH]c2cn1 | cell-free assay, competition with immobilised ligand | 1 µM | remaining binding | 100%
C=CC(=O)Nc1cc(Nc2nccc(Nc3cc(Cl)c(F)cc3C(C)(C)O)n2)c(OC)cc1N1CC[C@@H](N(C)C)C1 | enzyme activity, inhibitor | 1 µM | inhibition | 4%
CC(C)(C)C(=O)c1sc(NC2CCCCC2)nc1N | enzyme activity, inhibitor | 10 µM | remaining activity | 102%
Cc1ccc(Nc2nccc(N(C)c3ccc4c(C)n(C)nc4c3)n2)cc1S(N)(=O)=O | enzyme activity, inhibitor | 0.3 µM | inhibition | 4%
CN(C)C(=O)Cn1cc(-c2nc([C@@](C)(c3ccc(-c4cnc(N)nc4)cc3)C3CC3)no2)cn1 | cell-free assay, competition with immobilised ligand | 1 µM | remaining binding | 92%
CS(=O)(=O)Nc1cccc(-c2csc(NC(=O)CSc3nc4nccnc4c(=O)n3CCc3ccccc3)n2)c1 | enzyme activity, inhibitor | 10 µM | inhibition | 1%
CCCOc1ccc(OC)c(F)c1C(=O)c1ccc(C(=O)N[C@@H]2CNC[C@H]2NC(=O)c2ccc3[nH]ncc3c2)cc1 | enzyme activity, inhibitor | 10 µM | remaining activity | 49%
C[C@H](NC(=O)c1cnc2n1[C@](C)(Cc1ccc(C#N)cc1)C(=O)N2c1cc(Cl)c(F)c(Cl)c1)C(=O)NC1(c2ccccn2)CC1 | cell-free assay, competition with immobilised ligand | 1 µM | remaining binding | 100%
Cc1cnc(NC2CCOCC2)nc1-n1cnc(C(=O)NC(CN)c2cc(F)cc(Cl)c2)c1 (stereo not shown) | enzyme activity, inhibitor, radiometric | 1 µM | remaining activity | 108%
CNC(=O)c1cc(Oc2ccc(NC(=O)Nc3ccc(Cl)c(C(F)(F)F)c3)cc2)ccn1 | enzyme activity, inhibitor | 10 µM | inhibition | 6%
Nc1ncnc2occ(-c3ccc(NC(=O)Nc4cc(C(F)(F)F)ccc4F)cc3)c12 | cell-free assay, inhibitor | 20 µM | remaining signal | 86%
Cc1sc(C(=O)NC2COC2)cc1-n1cc(NC(=O)Nc2c(F)cccc2Cl)cn1 | enzyme activity, inhibitor | 10 µM | remaining activity | 93.6%
FC(F)c1nc2ccccc2n1-c1nc(N2CCOCC2)nc(N2CCOCC2)n1 | enzyme activity, inhibitor | 10 µM | remaining activity | 91%
Cn1cc(Cl)c2c(Oc3c(F)cc(Nc4cc(Cl)nc(N)n4)cc3F)ccnc21 | cell-free assay, competition with immobilised ligand | 0.1 µM | remaining binding | 100%
CCN(CC)CCNC(=O)c1c(C)[nH]c(/C=C2\C(=O)Nc3ccc(F)cc32)c1C | enzyme activity, inhibitor | 0.3 µM | inhibition | 7%
CNc1cccc2cc(C(=O)Nc3ccc(C(=O)O)cc3)c(=O)[nH]c12 | enzyme activity, inhibitor | 10 µM | inhibition | 11%
Cc1nc(C2CCN(C(=O)c3ccc(OC(F)(F)F)cc3N)CC2)c2ncc(N3CCN(C)CC3)cc2n1 | cell-free assay, competition with immobilised ligand | 1 µM | remaining binding | 100%
